Test results from the EternaBench riboswitch data.

Test system: MS2 coat protein
Assay: apparent Kd, MS2 coat protein; higher = weaker binding; RNA-MaP array; FMN 200 µM where present
Outline: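 Binding was read on Illumina sequencing-chip clusters where stalled E. coli RNA polymerase had transcribed each design. A titration of SNAP-549-labelled MS2 coat protein began at 0.7 or 1.5 nM and doubled to 3 µM, once without ligand and once with constant ligand, in 100 mM Tris-HCl pH 7.5, 80 mM KCl, 4 mM MgCl2, BSA, DTT, yeast tRNA and Tween-20. The apparent Kd is the median of filtered per-cluster binding-curve fits, based on green signal normalised to red-channel RNA signal and control-cluster median Fmax.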

[1] = designed as: ON switch for flavin mononucleotide, no ligand
[2] = ligand present: flavin mononucleotide, designed as: ON switch for flavin mononucleotide
[3] = designed as: OFF switch for flavin mononucleotide, no ligand
[4] = ligand present: flavin mononucleotide, designed as: OFF switch for flavin mononucleotide

Row | Sequence | apparent Kd [1] [µM] | apparent Kd [2] [µM] | apparent Kd [3] [µM] | apparent Kd [4] [µM]
1 | GGUCGUCACAUGAACAUGAGGAUCACCCAUGUAAAUUCUCAUGAGGAUAUGGAUCCUAAUUGGAUCCAGAAGGCGUGGACGACC | 0.953 | 0.457 |  | 
2 | GUAAUGUGAGGAUAUGGUAAAGAUAAGAUGAUGAAAGAACUCCAGAAGGCACAUGAGGAUCACCCAUGUAGAUG |  |  | 0.0267 | 0.107
3 | AGAGAAUACUCAGGAUAUCUGAAUAGAAAGAGAAGAGAAGGGAGACAUGAGGAUCACCCAUGUGAAGUCUUGAGACUACAUGGU |  |  | 0.366 | 0.426
4 | UGGUACUAGGGAGGAUAUGGGAAGAUACAUGAGGAUCACCCAUGUUUAAGAAUGCCGAGAGGCAACUAGAAGGCACUAGUACCU | 1.1 | 0.156 |  | 
5 | GGUGCGAUGUAGAAGGCAGAUCUGAUUCAGAUCUGAGGAUAUACAUGAGGAUCACCCAUGUUACGCACCAGCACGAGAGUGCAA |  |  | 0.00618 | 0.0111
6 | GAUAGGACAGAGAAGGACAUAGCUAGAGAUACUAGCAUAUGAACCUCUACAUGAGGAUCACCCAUGUAGGAUAUCUGUCCUAUC |  |  | 0.00607 | 0.00621
7 | UAUAUGUCAGGAUAUCGAUUGGAAUGGAAUUUAGUUUUGGUCGAGAAGGGACAUGAGGAUCACCCAUGUUUUUC |  |  | 0.0387 | 0.215
8 | AAAAAACAUGAGGAUCACCCAUGUAAUACAACGUCAGGAUAUUGAUUUUAUUAUGUAUUGCAAGAAGGGACUUGUA | 0.0721 | 0.0254 |  | 
9 | ACAUGAGGAUGAGGAUAUUCAUACAUGAGGAUAGAAGAAGGCAUACAUGAGGAUCACCCAUGUAUACACAUGAGGAUCUCCCAU |  |  | 0.0255 | 0.0305
10 | AGGUACAUGAGGAUCACCCAUGUAAGAGCCCUCAUGCGAUGUAGAAGGAUAAUGCGAGAAGUGCUAUAGGAUAUACAUGAGAAA |  |  | 0.14 | 0.143
11 | CCCUACGUUUCGUAGCAGUGUCAUCGAGAAGGCCCUGACAUGAGGAUCACCCAUGUUGUUACAUGGGAGGAUAUCGAUGAUCCC | 0.0186 | 0.00547 |  | 
12 | GGGCCGCUACGCCGGCUCCACGCACAGGAUAUGCAGUUACAUGAGGAUCACCCAUGUGGCCAUGUGCAGAAGGGUGAUUCGCGA | 0.0787 | 0.0461 |  | 
13 | UCGUACAUUCGAGGAUAUCGGUGAUAUAUAUUACGAGAAGGCGAUUGUUUGUUUUACGCCUUAGACAUGAGGAUCACCCAUGUA | 0.0777 | 0.0552 |  | 
14 | AGCUAGUCAGGAUAUACGAAAAUGUCCGAAGCUGAGAAGGGACAUGAGGAUCACCCAUGUAGAAGGGACUAGCA |  |  | 0.102 | 0.264
15 | GUGGGACAUGAGGAUCACCCAUGUGGGAGGGAACGAGGAUAUGUGAGGAGCGAGAAGUGAACAGAAGGCGUGGUUG | 0.0828 | 0.0514 |  | 
16 | AAAUUUAACGAAGGAUAUGGUUACAUGAGGAUCACCCAUGUAAUGGCUGUGAUAUUGAUUAAGUUCCAGAAGGUCGUAUACAUA |  |  | 0.0524 | 0.192
17 | GUUUCGGGAGGAUAUGCGUGGAUUGUUCUCGUAUGGUGUCUACAUGAGGAUCACCCAUGUAGAAGGUCUGGAGC |  |  | 0.018 | 0.0386
18 | GUAGCUAUCGGAGGAUAUUUAUACCGUAAACGGACAUGAGGAUCACCCAUGUGGCGAAAGCCUUGGGAGAAGGCCGAUAGCUAC | 0.0326 | 0.00468 |  | 
19 | CGCCUCGUGUCGAACAUGAGGAUCACCCAUGUAAUGGGCACCGAGGAUAUCCCGCUGGCGUUAUGGGAGAAGGCGGUGGAUUUA |  |  | 0.045 | 0.131
20 | AUGGUCAUGUUAGGAUAUGACGCGCUGUACGCAUCAGAAGGAACAUGAGGAUCACCCAUGUAUAGAGUAUUAUCGCUUACUCUC |  |  | 0.0527 | 0.0853
21 | UUAUGAGAGCAGGAUAUCUUAUUUUUUUUUUAUGGAGAAGGGCUCACAUGAGGAUCACCCAUGUGGUCCUAGAU |  |  | 0.0279 | 0.0544
22 | GUUUACGCGGAAGGAUAUACAUUUGACAUCUUGAUGCGCGCAAUACUCACAUGAGGAUCACCCAUGUAGAAGGUCUGCGAAAGA |  |  | 0.0151 | 0.0249
23 | GUCCUACAUGAGGAUCACCCAUGUGAGGAUAUGGUUUCGCUGGCCGUAGCCAGUGGAACCAGAAGGCGCGUGAU |  |  | 0.0653 | 0.0734
24 | AAAUUUUGUCAAGGAUAUGUAUAAUUGAGUUGAAAACAUGAGGAUCACCCAUGUAUAUGGUGGGAACAGAAGGUGAAUAAGUAA |  |  | 0.195 | 0.151
25 | CACGAUGAUGUAGGAUAUAUGCUGGAAUACAGCAUAGAAGGACAUGAGGAUCACCCAUGUUAAGUGCCUCCAAAUAACAUCGUG |  |  | 0.0157 | 0.0217
26 | AAUGGGCACCAGAAGGACAUGAGGAUCACCCAUGUAGGAUAUGGGCGUUGAAGAUGUCUGAUCGAGUUGCUGGAAAGAUAUGGG | 0.311 | 0.0734 |  | 
27 | AAUAAACUCACAGGAUAUAGCAGAGGUCGCGUAAACUUACAGGCGACGAUGCUAGAAGGGUGACCACAUGAGGAUCACCCAUGU | 0.871 | 0.118 |  | 
